Assay results taken from ChEMBL document CHEMBL3091285, “Cytotoxic compounds from invasive giant salvinia (Salvinia molesta) against human tumor cells” (Bioorg Med Chem Lett, 2013).

Experiments:
[1] = Cytotoxicity against human MRC5 cells assessed as growth inhibition by WST-8 assay; assay type: cell-based
[2] = Cytotoxicity against human BxPC3 cells assessed as growth inhibition by WST-8 assay; assay type: functional; details: BXPC-3
[3] = Cytotoxicity against human PANC1 cells assessed as growth inhibition by WST-8 assay; assay type: functional; details: PANC-1
HL-60 = test: Cytotoxicity against human HL60 cells assessed as growth inhibition by WST-8 assay; assay type: functional
PC-3 = test: Cytotoxicity against human PC3 cells assessed as growth inhibition by WST-8 assay; assay type: functional
A549 = test: Cytotoxicity against human A549 cells assessed as growth inhibition by WST-8 assay; assay type: functional
BXPC-3 = test: Antiproliferative activity against human BxPC3 cells after 12 to 48 hrs by CCK-8 assay; assay type: functional, cell-based
In short: (§1)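 Pancreatic cancer cells (PANC-1, BxPC-3) exposed to test compound at 0 (control), 5, 10, 20, 40, 60, 80 or 100 uM, with concentration levels differing between compounds. Proliferation followed over incubation time, with viable cell number (x1,000) plotted against hours to assess dose-dependent suppression.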

PANC-1 = test: Antiproliferative activity against human PANC1 cells after 12 to 48 hrs by CCK-8 assay; assay type: functional, cell-based; in short: as §1
MDA-MB-231 = test: Cytotoxicity against human MDA-MB-231 cells assessed as growth inhibition by WST-8 assay; assay type: functional

SMILES	GI50 [1] [µM]	GI50 [2] [µM]	GI50 [3] [µM]	GI50 (HL-60) [µM]	GI50 (PC-3) [µM]	GI50 (A549) [µM]	inhibition (BXPC-3)	inhibition (PANC-1)	GI50 (MDA-MB-231) [µM]
CC(C)c1cc2c(c(O)c1O)[C@@]1(C)CCCC(C)(C)[C@@H]1CC2=O [DEMETHYLCRYPTOJAPONOL]	40.2	45	43.1	35.3	41	35			
CC(C)c1cc2c(cc1O)[C@@]1(C)CCCC(C)(C)[C@@H]1C[C@H]2CC1=CCC(O)(C(C)C)CC1 (some centres not stated)	58.4	87.3	60.4	48.1	54.2	62.9	Dose-dependent effect	Dose-dependent effect	75
CC(C)c1cc2ccc3c(c2cc1O)CCCC3(C)C	55.4	36.4	37.5	50	43.6	42.2			
CC(C)c1cc2c(cc1O)[C@@]1(C)CCCC(C)(C)[C@@H]1CC2O (some centres not stated)	70.5	74.7	78.2	75.2	85.6	75.1			
CC(C)c1cc2c(cc1O)[C@@]1(C)CCCC(C)(C)C1=CC2=O		> 100	> 100	92.8	> 100	84.5			
CC(C)c1ccc2c3c(ccc2c1)C(C)(C)CCC3	> 100	> 100	> 100	> 100	> 100	> 100			
CC(C)c1cc2c(cc1O)[C@@]1(C)CCCC(C)(C)[C@@H]1C=C2	59.2	37.5	46.7	66.5	58.1	53.8			
CO[C@H]1c2cc(C(C)C)c(O)c(O)c2[C@@]23CCCC(C)(C)[C@@H]2[C@@H]1OC3=O						86.5			
CC(C)c1cc2c(cc1O)[C@@]1(C)CCCC(C)(C)[C@@H]1CC2=O [SUGIOL]	> 100	36.1	87.9	68.6	> 100	79.8			
CC(C)C1=C(O)C(=O)C2=C(C=C[C@H]3C(C)(C)CCC[C@]23C)C1=O	40.2	41.7	51.3	30	46.3	48			
CC(C)C1=Cc2ccc3c(c2C(=O)C1=O)C(=O)CCC3(C)C	20.4	20.5	32.1	23.3	19	24.9			
CC(C)C1=C(O)C(=O)C2=C(CC[C@H]3C(C)(C)CCC[C@]23C)C1=O [ROYLEANONE]	45.7	51	52.6	36.3	27.1	30.1			
CC(C)c1cc2c(c(O)c1O)[C@@]1(C)CCCC(C)(C)C1=C(O)C2=O [14-DEOXYCOLEON U]	24.8	37.3	22.6	13.3	8.39	9.1			> 100
CC(C)c1cc(C=O)c([C@@]2(C)CCCC(C)(C)[C@@H]2C=O)cc1O						93.8			
CC(C)c1cc2c(cc1O)[C@@]1(C)CCCC(C)(C)C1=C(O)C2=O	20	25	23.1	11.5	13.2	11.1	Dose-dependent effect	Dose-dependent effect	
COc1cc2c(cc1C(C)C)C(=O)C(O)=C1C(C)(C)CCC[C@@]12C						21.2			
CC(C)c1cc2c(cc1O)[C@@]1(C)CCCC(C)(C)[C@@H]1CC2 [FERRUGINOL]	40	21.1	41.1	27.3	56.5	30.7			
